ChEMBL document CHEMBL3352386, “Development of chiral praziquantel analogues as potential drug candidates with activity to juvenile Schistosoma japonicum” (2014)

Legend:
Schistosoma japonicum [1] = experiment: Antischistosomal activity against adult Schistosoma japonicum assessed as vitality reduction at 80 uM after 24 hrs (reference value: 0%); format: functional
Schistosoma japonicum [2] = experiment: Antischistosomal activity against adult Schistosoma japonicum assessed as worm survival at 80 uM after 72 hrs (reference value: 100%); format: functional
Outline: (§1)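 Five adult male S. japonicum worms recovered 6 weeks post-infection from female ICR Kunming mice, in duplicate dishes of bicarbonate-buffered DMEM with 20% newborn calf serum, penicillin, streptomycin and amphotericin B. Compound diluted from DMSO stock; DMSO control. Kept at 37 °C, 5% CO2, observed daily by stereomicroscope. Survival% = surviving/total worms × 100.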

Schistosoma japonicum [3] = experiment: Antischistosomal activity against adult Schistosoma japonicum assessed as vitality reduction at 80 uM after 48 hrs (reference value: 0%); format: functional
Schistosoma japonicum [4] = experiment: Antischistosomal activity against juvenile Schistosoma japonicum assessed as vitality reduction at 50 uM after 72 hrs (reference value: 0%); format: functional
Schistosoma japonicum [5] = experiment: Antischistosomal activity against adult Schistosoma japonicum assessed as vitality reduction at 100 uM after 72 hrs (reference value: 0%); format: functional
Schistosoma japonicum [6] = experiment: Antischistosomal activity against adult Schistosoma japonicum assessed as vitality reduction at 50 uM after 24 hrs (reference value: 0%); format: functional
Schistosoma japonicum [7] = experiment: Antischistosomal activity against juvenile Schistosoma japonicum assessed as worm survival at 50 uM after 24 hrs (reference value: 100%); format: functional
Outline: (§2)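 Nine juvenile S. japonicum worms recovered 17 days post-infection from female ICR Kunming mice, in duplicate dishes of bicarbonate-buffered DMEM with 20% newborn calf serum plus penicillin, streptomycin and amphotericin B. Compound diluted from DMSO stock. Held at 37 °C, 5% CO2, with daily stereomicroscope scoring. Survival% = surviving/total worms × 100.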

Schistosoma japonicum [8] = experiment: Antischistosomal activity against adult Schistosoma japonicum assessed as worm survival at 80 uM after 24 hrs (reference value: 100%); format: functional; outline: as §1
Schistosoma japonicum [9] = experiment: Antischistosomal activity against juvenile Schistosoma japonicum assessed as worm survival at 50 uM after 72 hrs (reference value: 100%); format: functional; outline: as §2
Schistosoma japonicum [10] = experiment: Antischistosomal activity against adult Schistosoma japonicum assessed as vitality reduction at 50 uM after 72 hrs (reference value: 0%); format: functional
Schistosoma japonicum [11] = experiment: Antischistosomal activity against juvenile Schistosoma japonicum infected in ICR Kunming mouse assessed as worm reduction at 200 mg/kg, po for 5 days beginning on day 14 after infection (reference value: 0%)
Schistosoma japonicum [12] = experiment: Antischistosomal activity against juvenile Schistosoma japonicum assessed as vitality reduction at 50 uM after 24 hrs (reference value: 0%); format: functional
Schistosoma japonicum [13] = experiment: Antischistosomal activity against adult Schistosoma japonicum assessed as worm survival at 100 uM after 48 hrs (reference value: 100%); format: functional; outline: as §1
Schistosoma japonicum [14] = experiment: Antischistosomal activity against adult Schistosoma japonicum assessed as vitality reduction at 80 uM after 72 hrs (reference value: 0%); format: functional
Schistosoma japonicum [15] = experiment: Antischistosomal activity against adult Schistosoma japonicum assessed as worm survival at 50 uM after 48 hrs (reference value: 100%); format: functional; outline: as §1
Schistosoma japonicum [16] = experiment: Antischistosomal activity against adult Schistosoma japonicum assessed as vitality reduction at 50 uM after 48 hrs (reference value: 0%); format: functional
Schistosoma japonicum [17] = experiment: Antischistosomal activity against adult Schistosoma japonicum assessed as worm survival at 50 uM after 72 hrs (reference value: 100%); format: functional; outline: as §1
Schistosoma japonicum [18] = experiment: Antischistosomal activity against adult Schistosoma japonicum assessed as worm survival at 80 uM after 48 hrs (reference value: 100%); format: functional; outline: as §1
Schistosoma japonicum [19] = experiment: Antischistosomal activity against juvenile Schistosoma japonicum assessed as vitality reduction at 50 uM after 48 hrs (reference value: 0%); format: functional
Schistosoma japonicum [20] = experiment: Antischistosomal activity against adult Schistosoma japonicum assessed as vitality reduction at 100 uM after 24 hrs (reference value: 0%); format: functional
Schistosoma japonicum [21] = experiment: Antischistosomal activity against adult Schistosoma japonicum assessed as worm survival at 100 uM after 72 hrs (reference value: 100%); format: functional; outline: as §1
Schistosoma japonicum [22] = experiment: Antischistosomal activity against juvenile Schistosoma japonicum assessed as worm survival at 50 uM after 48 hrs (reference value: 100%); format: functional; outline: as §2
Schistosoma japonicum [23] = experiment: Antischistosomal activity against adult Schistosoma japonicum assessed as vitality reduction at 100 uM after 48 hrs (reference value: 0%); format: functional
Schistosoma japonicum [24] = experiment: Antischistosomal activity against adult Schistosoma japonicum assessed as worm survival at 100 uM after 24 hrs (reference value: 100%); format: functional; outline: as §1
Schistosoma japonicum [25] = experiment: Antischistosomal activity against adult Schistosoma japonicum assessed as worm survival at 50 uM after 24 hrs (reference value: 100%); format: functional; outline: as §1

| Compound | inhibition at 80 µM (Schistosoma japonicum [1]) [%] | survival at 80 µM (Schistosoma japonicum [2]) [%] | inhibition at 80 µM (Schistosoma japonicum [3]) [%] | inhibition at 50 µM (Schistosoma japonicum [4]) [%] | inhibition at 100 µM (Schistosoma japonicum [5]) [%] | inhibition at 50 µM (Schistosoma japonicum [6]) [%] | survival at 50 µM (Schistosoma japonicum [7]) [%] | survival at 80 µM (Schistosoma japonicum [8]) [%] | survival at 50 µM (Schistosoma japonicum [9]) [%] | inhibition at 50 µM (Schistosoma japonicum [10]) [%] | inhibition in vivo at 200 mg/kg (Schistosoma japonicum [11]) [%] | inhibition at 50 µM (Schistosoma japonicum [12]) [%] | survival at 100 µM (Schistosoma japonicum [13]) [%] | inhibition at 80 µM (Schistosoma japonicum [14]) [%] | survival at 50 µM (Schistosoma japonicum [15]) [%] | inhibition at 50 µM (Schistosoma japonicum [16]) [%] | survival at 50 µM (Schistosoma japonicum [17]) [%] | survival at 80 µM (Schistosoma japonicum [18]) [%] | inhibition at 50 µM (Schistosoma japonicum [19]) [%] | inhibition at 100 µM (Schistosoma japonicum [20]) [%] | also measured |
| --- | --- | --- | --- | --- | --- | --- | --- | --- | --- | --- | --- | --- | --- | --- | --- | --- | --- | --- | --- | --- | --- |
| O=C1CCC(C(=O)N2CC(=O)N3CCc4ccccc4C3C2)C1 (racemic) | 23.3 | 100 | 13.3 | 54.3 | 8.7 | 0 | 54.2 | 100 | 54.2 | 0 | 37.4 | 55.6 | 100 | 0 | 100 | 0 | 100 | 100 | 55.6 | 17.8 | survival at 100 µM (Schistosoma japonicum [21]): 100%; survival at 50 µM (Schistosoma japonicum [22]): 54.2%; inhibition at 100 µM (Schistosoma japonicum [23]): 13.3%; survival at 100 µM (Schistosoma japonicum [24]): 100%; survival at 50 µM (Schistosoma japonicum [25]): 100% |
| O=C1CCC(C(=O)N2CC(=O)N3CCc4ccccc4[C@@H]3C2)CC1 | 82 | 100 | 69.3 | 66.7 | 77.8 | 73.3 | 51.6 | 60 | 44.1 | 55.5 | 60 | 60.5 | 60 | 60 | 80 | 60 | 100 | 100 | 64.2 | 86.7 | survival at 100 µM (Schistosoma japonicum [21]): 60%; survival at 50 µM (Schistosoma japonicum [22]): 48.3%; inhibition at 100 µM (Schistosoma japonicum [23]): 82.2%; survival at 100 µM (Schistosoma japonicum [24]): 40%; survival at 50 µM (Schistosoma japonicum [25]): 60% |
